# Source: ChEMBL document CHEMBL4825663 (J Med Chem, 2021)
# Columns and labels:
# [1] = Cmax in human upto 360 mg, po administered as repeated dose for 5 consecutive days; assay type: ADME, organism-based; set-up: route oral, dose <=360; conditions: in vivo
# MDA-MB-231 [2] = experiment: (§1) Antitumor activity against human MDA-MB-231 cells xenografted in athymic nude mouse assessed as reduction in median number of days for tumor to reach two tumor mass doubling at 20 mg/kg, po administered every other day for 4 doses in presence of 8 mg/kg encequidar and monitored for 70 to 82 days (reference value: 13.1 day); assay type: functional; conditions: time 70-82 day
# [3] = Toxicity in athymic nude mouse xenografted with human MDA-MB-231 cells assessed as reduction in body weight at 30 mg/kg, po administered every other day for 4 doses in presence of 12 mg/kg encequidar and monitored for 70 to 82 days; assay type: organism-based; set-up: scale not given: the % may be the effect or the level left; conditions: in vivo, time 70-82 day
# Summary of the method: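 Female athymic NCr-nu mice (n = 10/group) bearing subcutaneous MDA-MB-231 xenografts were treated from day 8. […] Individual body weights were monitored for 82 days after implantation.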
# MDA-MB-231 [4] = experiment: as §1, with “at 40” for “at 20”, “of 16” for “of 8”; assay type: functional; conditions: time 70-82 day
# [5] = Toxicity in athymic nude mouse xenografted with human NCI-H460 cells assessed as reduction in body weight at 18 to 24 mg/kg, iv administered every other day for 4 doses monitored for 48 days; assay type: organism-based; conditions: in vivo, 1152 h, dose 18-24 mg/kg, time 48 day
# Summary of the method: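 Female athymic NCr-nu mice carried subcutaneous NCI-H460 human lung tumor xenografts. Paclitaxel was given IV at 18 or 24 mg/kg every other day for four doses. Animals were followed for 48 days after tumor implantation, with individual body weights and mortality recorded alongside tumor weights.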
# [6] = Clearance in Sprague-Dawley rat at 6 mg/kg, iv measured upto 24 hrs by LC-MS/MS analysis; assay type: ADME, organism-based; conditions: in vivo
# [7] = Cmax in Sprague-Dawley rat at 20 mg/kg, po measured upto 24 hrs by LC-MS/MS analysis; assay type: ADME, organism-based; set-up: route oral, dose 20 mg/kg, time <=24; conditions: in vivo
# [8] = Drug distribution in BALB/c mouse intestine at 20 mg/kg, po measured upto 24 hrs in presence of 10 mg/kg encequidar by LC-MS/MS analysis; assay type: ADME, organism-based; conditions: in vivo
Cmax [1],SMILES,Time (MDA-MB-231 [2]),Activity [3],Time (MDA-MB-231 [4]),Activity [5],clearance [6],Cmax [7],Drug uptake [8]
22.5 ng/mL,COc1cc2c(cc1OC)CN(CCc1ccc(-n3nnc(-c4cc(OC)c(OC)cc4NC(=O)c4cc(=O)c5ccccc5o4)n3)cc1)CC2,–,–,–,–,–,–,–
–,CC(=O)O[C@H]1C(=O)[C@@]2(C)[C@H]([C@H](OC(=O)c3ccccc3)[C@]3(O)C[C@H](OC(=O)[C@H](O)[C@@H](NC(=O)c4ccccc4)c4ccccc4)C(C)=C1C3(C)C)[C@]1(OC(C)=O)CO[C@@H]1C[C@@H]2O [PACLITAXEL],15.1 days,5%,>69 days,Toxic,35 mL/min,127 ng/mL,Active
